In the library only some 2.6% were active in any assay of this set; here they are far more common.
FGF22 binding = binders of human FGF22 protein, primary screen, FGF22 synaptogenesis inhibitor project, biophysical, thermal shift, single point | recombinant FGF22 thermal shift, SYPRO orange fluorescence; percent of sucrose octasulfate shift, DMSO zero | activity (Tm shift, normalised), % at 9.99 µM | Fibroblast growth factor 22 (Homo sapiens), Q9HCT0 | 340,000 compounds, 1.5% hits;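 active means mean Tm shift, scaled 0 neutral to 100 positive control, at about 1.3% or above, every replicate too, limit read from the data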
Target sequence (Q9HCT0 whole entry, looked up): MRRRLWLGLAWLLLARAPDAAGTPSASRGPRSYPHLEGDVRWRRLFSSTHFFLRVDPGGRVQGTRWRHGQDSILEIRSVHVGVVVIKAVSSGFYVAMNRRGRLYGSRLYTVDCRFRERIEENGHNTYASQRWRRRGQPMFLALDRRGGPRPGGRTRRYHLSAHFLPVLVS
SIRT5 inh = SIRT5 desuccinylase inhibitors, primary screen, biochemical, fluorescence imaging, single point, set 5; Purified SirT5, succinyl-peptide AMC, trypsin-coupled fluorescence; AID 652115, 2013; 330,000 compounds, 1.1% hits; NAD-dependent protein deacylase sirtuin-5, mitochondrial (Homo sapiens), Q9NXA8; inhibition, % at 15 µM; in the data active means inhibition above about 15%
UCH37 DUB inh = inhibitors of human UCH37 deubiquitinase, primary screen, biochemical, Ub-AMC cleavage, fluorescence; purified proteasome/UCH37; Ubiquitin carboxyl-terminal hydrolase isozyme L5 (Homo sapiens), Q9Y5K5; inhibition, % (test concentration not listed); AID 588478, 2011; 330,000 compounds, 0.33% hits;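 active means mean inhibition over replicate wells above about 20%, limit read from the data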;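 further: 0% = compound-free wells with enzyme and 100% = wells lacking proteasome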
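Reagent: Ub-AMC substrate; assay system: Proteasome-associated human UCH37 deubiquitinase; controls: no-proteasome and no-compound wells; read-out: % inhibition of Ub-AMC cleavage fluorescence; timing: 30 min preincubation with enzyme, 25 min cleavage at room temperature; signal: AMC fluorescence from Ub-AMC cleavage, excitation 355 nm, emission 460 nm; buffer or medium: Tris-HCl pH 7.4 plus ovalbumin, ATP-MgCl2, DTT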
NSD2 inh = NSD2 histone methyltransferase inhibitors, primary screen, biochemical, AlphaScreen, single concentration, set 2. 310,000 compounds, 0.54% hits. NSD2 peptide methylation, 120 min. Histone-lysine N-methyltransferase NSD2 (Homo sapiens), O96028. AID 743445, 2014. inhibition, % at 12.5 µM; in the data active means inhibition above about 50%
CASP6 VEID inh = human caspase-6 inhibitors, primary screen, biochemical, VEID-R110 fluorescence, single point, set 2. P55212. purified caspase-6, Z-VEID-R110 cleavage fluorescence. inhibition, % at 12.5 µM. 350,000 compounds, 0.53% hits. AID 686996, 2013;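 active means mean inhibition across replicates at least about 35%, with every replicate also reaching that limit, limit read from the data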;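 further: 0% = median of neutral control wells and 100% = no fluorescence left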
Numbers without * were called inactive; . = not tested or not shown.

SMILES	FGF22 binding	SIRT5 inh	UCH37 DUB inh	NSD2 inh	CASP6 VEID inh
O=C(C[C@H]1CC[C@H](NC(=O)Nc2ccc(C(F)(F)F)cc2)[C@@H](CO)O1)NCc1ccccn1	0	1	.	.	-1
C[C@H]1CN([C@@H](C)CO)C(=O)c2cccc(NS(=O)(=O)c3cn(C)cn3)c2O[C@H]1CN(C)Cc1ccc(Oc2ccccc2)cc1	0	29*	.	.	-1
O=C(Nc1ccc(F)cc1)Nc1ccccc1NS(=O)(=O)c1cccs1	49*	2	9	0	8
COCCOC(=O)C1=C(C)NC(=S)NC1c1cccs1 (stereo not drawn)	43*	-1	5	-3	.
Cc1c(C(=O)N2CCCC2)oc2ccc(Br)cc12	0	1	2	-6	39*
C[C@H](CO)N1C[C@H](C)[C@H](CN(C)C(=O)Nc2ccc(C(F)(F)F)cc2)OCCCC[C@H](C)Oc2ccc(NC(=O)Nc3ccc(F)cc3)cc2C1=O	0	17*	.	.	-1
COc1cc(C(=O)c2ccccc2)c([N+](=O)[O-])cc1OC	0	-2	6	2	0
Cc1nn(-c2ccc([N+](=O)[O-])cc2)c2c1C(c1ccc(OC(F)F)cc1)N1C(=N2)C(=O)Nc2ccccc21 (stereo not drawn)	43*	-2	.	0	26
COc1ccc([C@@H]2[C@@H]3C(=O)N(C(C)(C)C)C(=O)[C@@H]3[C@]3(Cc4ccc(Cl)cc4)C(=O)N(c4cccc(C)c4)C(=O)N23)cc1	1.3*	-2	0	.	3
O=C(O)c1ccccc1N1C(=O)C2C3CCC(C3)C2C1=O (stereo not drawn)	0	1	1	-2	0
CN(C)CC(=O)N[C@H]1C=C[C@@H](CC(=O)NCc2ccc(Cl)cc2)O[C@H]1CO	0	-2	.	.	-2
CCCNC(=O)Nc1ccc2c(c1)OC[C@H](C)N(S(C)(=O)=O)C[C@@H](C)[C@@H](OC)CN(C)C2=O	0	15*	.	.	-10
CC(NC(=O)CCC(=O)Nc1ccccc1O)c1ccccc1 (stereo not drawn)	0	13	4	-1	0
Cc1ccc(N=C2C(=O)Nc3ccccc32)cc1C	0	0	2	2	2
CCc1cc(C(Cc2cscn2)=NO)c(O)cc1O	.	.	3	.	.
COC(=O)c1cc(C#N)c(OC)nc1C	43*	-1	2	4	1
CC1=NN(c2ccc([N+](=O)[O-])cc2)C(=O)/C1=C\N(C)C	0	.	13	1	6
O=C(O)c1ccc(OCC(O)Cn2c3ccccc3c3ccccc32)cc1 (stereo not drawn)	0	24*	3	-2	2
CCC(=O)Nc1ccc2c(c1)C(=O)N(C)[C@H]1CC[C@@H](CC(=O)NCc3ccccc3)O[C@@H]1CO2	0	-8	.	.	-2
O=C(Nc1cccc(-c2nnc(-c3ccco3)o2)c1)c1ccccc1	43*	1	0	-6	-2
CC(C)(C)c1cnnn1-c1ccc(C=NNc2ccc([N+](=O)[O-])cc2)cc1	.	.	3	.	.
C/C(C=NNC(=O)c1cc(-c2ccncc2)nc2ccccc12)=C\c1ccco1	.	.	9	.	.
CN(C(=O)CCc1nnc(CCCCc2ccccc2)o1)C1CC(C)(C)NC(C)(C)C1	0	27*	3	1	2
Cc1noc(C)c1NC(=O)Nc1ccc2c(c1)C(=O)N([C@@H](C)CO)C[C@@H](C)[C@@H](CN(C)Cc1ccc(Oc3ccccc3)cc1)O2	0	1	.	.	1
O=C(CNC(=O)c1ccc2c(c1)OCCO2)N/N=C/c1ccc(Cl)cc1	.	0	.	3	1
C[C@@H]1CN([C@H](C)CO)C(=O)c2cc(NS(=O)(=O)c3ccc(Cl)cc3)ccc2O[C@@H]1CN(C)C(=O)Nc1ccc(F)cc1	0	-4	.	.	3
CCN(CC)Cc1c(C(=O)NN=C(C)c2ccncc2)nnn1-c1nonc1N	.	.	6	.	.
C[C@@H]1CN([C@H](C)CO)C(=O)Cc2cc(NC(=O)Nc3ccccc3)ccc2O[C@@H]1CN(C)Cc1ccncc1	0	-5	.	.	0
Cc1ccc(CNC(=O)C2CCCN(c3nc4ccsc4c(=O)s3)C2)cc1 (stereo not drawn)	0	18*	-50	-4	-2

Compound activity deposited in PubChem by several laboratories.
